# PKD1 inh – inhibitors of human PKD1 kinase, biochemical, fluorescence polarization; Serine/threonine-protein kinase D1 (Homo sapiens), Q15139; PKD1 kinase fluorescence polarization assay; inhibition, % (no concentration beside the values); 200,000 tested, 0.056% active; in the data active = inhibition above about 50%
# TAG inh – inhibitors of triacylglycerol accumulation, primary screen, cell-based, uHTS, fluorescence, H9c2; H9c2 cells, Nile Red lipid (TAG) fluorescence; cells loaded with 200 µM oleic acid; inhibition, % at 12.5 µM; 230,000 tested, 0.66% active;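 active = pattern-corrected inhibition of lipid staining of at least 50% with the nuclear-stain viability signal not falling by more than 50%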;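 also: 0% = DMSO wells and 100% = triacsin C control wells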
# Mdm2 ligase inh – MDM2-luciferase reporter signal enhancers, primary screen, MDM2 E3 ligase inhibitor project, cell-based, luminescence, 1536-well. E3 ubiquitin-protein ligase Mdm2 (Homo sapiens), Q00987. cell-based MDM2 ubiquitination luciferase reporter, 2 h; 0 = plate control, 100 = twice control, blank-subtracted. signal enhancement, % at 5 µM. 210,000 tested, 0.11% active;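 active = signal enhancement of 30% or more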;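 also: luminescence tracks abundance of the self-degrading MDM2-luciferase fusion protein; higher signal means inhibition of MDM2 E3 ligase activity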
#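 Assay system: mammalian cells stably expressing self-ubiquitinating, self-degrading MDM2 E3–luciferase fusion. Quantity: 2000 cells in each well. Medium: DMEM culture medium. Compound dosing: single-point 5 µM. Timing: cell settling 4 h, compound treatment 2 h, both 37 °C. Technique: luciferase luminescence. Read-out basis: percent signal gain over controls, blank-subtracted. Benchmarks: plate controls and plate blanks.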
# Rad51 HR inh – human RAD51 strand exchange inhibitors, primary screen, biochemical, fluorescence. inhibition, % at 10 µM. DNA repair protein RAD51 homolog 1 (Homo sapiens), Q06609. 200,000 tested, 0.085% active. hRad51 DNA strand exchange, fluorescence dequenching;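 active = inhibition above 40% at the single screening dose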;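 also: 0% = DMSO control wells and 100% = blanks with heterologous ssDNA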
# Target sequence (Q06609 whole entry, looked up): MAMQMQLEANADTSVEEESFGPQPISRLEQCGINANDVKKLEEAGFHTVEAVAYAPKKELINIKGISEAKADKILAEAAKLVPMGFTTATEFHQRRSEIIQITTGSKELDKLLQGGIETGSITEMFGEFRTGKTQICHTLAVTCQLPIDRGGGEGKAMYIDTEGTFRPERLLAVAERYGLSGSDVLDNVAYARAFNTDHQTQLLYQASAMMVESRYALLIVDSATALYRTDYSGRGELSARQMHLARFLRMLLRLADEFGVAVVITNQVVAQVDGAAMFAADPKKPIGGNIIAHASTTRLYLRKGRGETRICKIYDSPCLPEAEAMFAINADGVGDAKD
#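 material = hRad51 filaments on single-stranded DNA | reagent = Donor/quencher-labelled 47-bp dsDNA substrate | compound = 10 µM final, single point | schedule = strand-exchange reaction 15 min at room temperature | measured by = fluorescein emission 520 nm, excitation 485 nm | read-out basis = % inhibition versus plate control and blank means | benchmarks = plate controls and plate blanks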
# PERK inhibitor – block of dimerizer-induced PERK translation repression, primary screen, PERK inhibitor project, CHO PERK-DD cells, SEAP luminescence, HTS. AID 1416, 2008. inhibition, % at 5.6 µM. CHO PERK-DD fusion, SEAP luminescence translation reporter. Eukaryotic translation initiation factor 2-alpha kinase 3 (Homo sapiens), Q9NZJ5. 220,000 tested, 0.17% active;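 active = inhibition above the mean inhibition of all tested compounds plus 3 SD, set separately per screening campaign, cut at about 2.9% in these data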;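 also: PERK kinase domain activated by AP20187 dimerizer at 100 nM; 0% = DMSO with dimerizer and 100% = rapamycin at 8.4 µM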
# Hck-Nef inh – inhibitors of Nef-activated human Hck kinase, primary screen, biochemical, Z-Lyte FRET, 384-well, Hck-YEEI | Recombinant Hck-YEEI plus Nef, Z-Lyte FRET kinase assay | inhibition, % at 20 µM | 220,000 tested, 0.68% active | AID 463187, 2010;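 active = Hck-Nef kinase inhibition above about 50%, limit read from the data; inactive = inhibition below that limit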;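 also: 0% = DMSO with Hck plus Nef and 100% = Hck alone without Nef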
# Hck-Nef confirm – retest of Hck:Nef kinase inhibitor hits, confirmation, biochemical, Z-Lyte FRET, 384-well, p-Tyr peptide counterscreen; Recombinant Hck-YEEI:Nef, Z-Lyte FRET kinase assay; calls only at 10 µM; 1,300 tested, 28% active; shares compounds with Hck-Nef inh;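 active = average inhibition of at least 50%, with Z-scores no higher than 3 in both the phospho-tyrosine peptide and fluorescence counterscreens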
# An asterisk follows results filed as active; i = inactive; x = not tested or not shown; + = active, no number. Only some compounds are listed: those with a hit (about 1.3% of all), similar ones and a draw of the others.
SMILES,PKD1 inh,TAG inh,Mdm2 ligase inh,Rad51 HR inh,PERK inhibitor,Hck-Nef inh,Hck-Nef confirm
CC1(C)OC(=O)C(=Cc2ccc(-c3ccc(Cl)c(C(=O)O)c3)o2)C(=O)O1,2,x,-3,-5,1,77*,i
Cc1ccccc1-n1c(SCC(=O)NC2CC2)nc2ccccc2c1=O,x,-4,x,x,x,x,x
O=C(OCC(=O)N1CCN(C(=O)c2ccco2)CC1)c1cc(-c2ccc(Cl)c(Cl)c2Cl)nc2ccccc12,-7,12,-6,-7,-1,50*,+
CCN(CC)c1ccc(-c2nn3c(-c4n[nH]c5c4CCC5)nnc3s2)cc1,10,57*,-11,-2,-1,61*,i
Cc1ccc(NC(=O)CCC(=O)N/N=C/c2coc3ccccc3c2=O)cc1,x,0,x,13,1,64*,+
CCN(c1ccccc1)S(=O)(=O)c1ccc(N)c(OC)c1,-4,16,-7,x,0,10,x
Cc1ccc(S(=O)(=O)N[C@H](C(=O)Oc2ccc3c(C(F)(F)F)cc(=O)oc3c2)c2ccccc2)cc1,7,-15,-1,-23,0,-1,x
O=C(CCN1CCN(c2ccccc2)CC1)N/N=C/c1ccc(O)c(O)c1O,4,x,x,x,1,53*,i
COc1cc([N+](=O)[O-])cc(/C=N/NC(=O)C(C)Nc2ccccc2C)c1O (stereo unspecified),2,x,-7,18,2,101*,+
Cn1c(=O)c2c(nc(NCc3cccnc3)n2Cc2ccccc2Cl)n(C)c1=O,1,8,-6,-2,1,-5,x
C=CC[C@@H]1C=C(C)C[C@H](C)C[C@H](OC)[C@H]2O[C@@](O)(C(=O)C(=O)N3CCCC[C@H]3C(=O)O[C@H](/C(C)=C/[C@@H]3CC[C@@H](O)[C@H](OC)C3)[C@H](C)[C@@H](O)CC1=O)[C@H](C)C[C@@H]2OC,x,x,x,-3,x,x,x
CC[C@]12c3[nH]c4cc(-c5ccco5)ccc4c3CCN1C(=O)[C@@H](CC(=O)NC/C=C(\C)CCC=C(C)C)C[C@@H]2C(=O)N1CCN(C(=O)C2CC2)CC1,x,30,x,x,x,x,x
CCN(CC(=O)Nc1c(F)cccc1F)C(=O)c1cccn1C,x,-5,x,x,x,x,x
Cc1ccc(NC(=O)COC(=O)CCc2c[nH]c(=O)[nH]2)cc1,-8,-3,1,-5,4.0*,0,x
COC(=O)c1sc(-c2ccc(C(C)(C)C)cc2)cc1NC(=O)c1ccccc1C(=O)O,x,5,-1,x,1,82*,+
Cc1ccccc1NC(=S)N/N=C/c1ccc(O)cc1O,x,-17,-16,-11,0,15,x
O=C(c1ccccc1)c1ccc2nc(Nc3ccccc3)c3nncn3c2c1,x,-7,-8,-17,-2,68*,i
COc1ccc(F)cc1S(=O)(=O)NCC1CCCO1 (stereo unspecified),x,4,x,x,x,x,x
CCCCNC(=S)NNC(=O)C12CC3CC(CC(C3)C1)C2,-3,-18,-5,106*,-1,-2,x
O=C(Cc1cccs1)N1CCN(c2ccc([N+](=O)[O-])cc2)CC1,-1,-25,-11,8,1,24,x
CCc1ccc(-n2c(SCC(=O)N3Cc4ccccc4CC3C(=O)O)nnc2-c2ccncc2)cc1 (stereo unspecified),x,4,-9,x,3.4*,-1,x
Cc1cc(NCCN2CCCCC2)n2c(nc3ccccc32)c1C#N,-7,x,-11,-17,1,29,x
COc1cc(NC(=S)Nc2ccccn2)cc(OC)c1OC,-5,-16,-15,-16,0,81*,+
Cc1ccc(-c2nnc(SCC(=O)n3c4c(c5ccccc53)CCCC4)o2)cc1,-5,x,-14,x,3.0*,-2,x
O=C(Nc1nccs1)c1cccc(N2C(=O)c3cccc4c([N+](=O)[O-])ccc(c34)C2=O)c1,-1,0,-5,x,0,52*,+
SMILES,PKD1 inh,TAG inh,Mdm2 ligase inh,Rad51 HR inh,PERK inhibitor,Hck-Nef inh,Hck-Nef confirm
COc1ccc(OC)c(C(=O)NC(CC(N)=O)c2ccc(NCCN3CCOCC3)c([N+](=O)[O-])c2)c1 (stereo unspecified),x,0,11,3,x,29,x
Cn1c(N/N=C2\CCCc3ccccc32)nc2c1c(=O)n(Cc1ccc(F)cc1)c(=O)n2C,-11,x,-11,-16,1,56*,i
Cn1c(=O)c2c(SCc3ccccc3)nc(-c3ccco3)nc2n(C)c1=O,-3,x,-17,3,4.2*,-4,x
COc1cc(CNc2ncnc3c2ncn3[C@H]2CN(Cc3ccncc3)C[C@@H](CO)O2)cc(OC)c1OC,x,-8,x,x,x,x,x
COc1ccc(Cc2noc(CN(C)CC3(N4CCOCC4)CCCCC3)n2)cc1OC,0,-22,-13,-10,1,2,x
Cc1cccn2c(=O)c3cc(C(=O)NCc4ccco4)c(=N)n(CCOCCO)c3nc12,3,x,-16,5,1,75*,i
Cc1ccc(NC(=O)CN2C(=O)S/C(=C/c3ccc(O)c([N+](=O)[O-])c3)C2=O)cc1C,3,-1,-1,-3,0,64*,+
O=C(COC(=O)c1ccc(C(F)(F)F)cc1)NC(=O)NC1CCCC1,x,7,x,x,x,x,x
CC(C)(C)OC(=O)N1CCC(c2cc(=O)n3[nH]cc(C(=O)Nc4ccc(F)c(Cl)c4)c3n2)CC1,x,8,-16,1,1,-16,x
COC(=O)COc1ccc(C2Nc3c(Cl)ccc(C(=O)O)c3C3C=CCC32)cc1 (stereo unspecified),0,x,-16,-13,0,76*,i
CCSc1nnc(NC(=O)c2ccco2)s1,-7,-10,9,x,-1,101*,i
CCC[C@@H](NS(=O)(=O)c1ccc(C)cc1)C(=O)Oc1ccc2c3c(c(=O)oc2c1)CCC3,-5,1,-6,-2,1,24,x
COc1ccc(CCNC(=O)C2CC(O)CN2S(=O)(=O)c2ccc(Cl)cc2)cc1OC (stereo unspecified),x,-8,x,x,x,x,x
CC(=O)c1nnn(-c2ccc(F)cc2F)c1C,x,0,-12,15,1,6,x
CCNC(=O)c1c(NC(=O)c2cc(-c3cc(C)ccc3O)n[nH]2)sc2c1CCCC2,4,32,3,-6,1,100*,i
Cc1ccc(NC(=O)Nc2sc(=S)n(C)c2C)cc1,-7,-8,-54,x,0,92*,i
Cc1ccc(NC(=O)c2ccc([N+](=O)[O-])o2)cc1C,2,73,-9,x,1,2,x
CCN1C/C(=C\c2cccc([N+](=O)[O-])c2)C(=O)/C(=C/c2cccc([N+](=O)[O-])c2)C1,-16,x,39*,7,0,5,x
CCOC(=O)N1CCC(N2Cc3cccc(C(=O)Nc4ccc(F)cc4)c3C2=O)CC1,-12,33,-2,-13,1,0,x

# Screening results deposited in PubChem BioAssay by several laboratories.
